# Experimental data gathered from unrelated publications.
# Protocols differ between the studies behind these lines.
# Effect on: cell growth or viability
SMILES,cell line,technique,tested at,time,quantity,result
Oc1ccc(Nc2nc(-c3ccc(Cl)cc3)cs2)cc1,FF2441,MTS,,72 h,IC50,> 100 µM
Cc1ccc2nc(-c3ccccc3O)[nH]c2c1,MDA-MB-231,MTT,,48 h,IC50,31.9 µM
COc1cc(OC)c(OC)cc1CN1CCc2cc(OS(N)(=O)=O)c(OC)cc2C1,MDA-MB-231,WST-1,,96 h,GI50,0.491 µM
CNC(=O)c1ccc(N2C(=S)N(c3ccc(C#N)c(C(F)(F)F)c3)C(=O)C2(C)C)cc1F,CWR22Rv1,MTT,,,GI50,15.1 µM
CCOC(=O)C(C(C)=O)=C1Sc2nc3ccc(S(=O)(=O)N4CCCC4)cc3nc2S1,MDA-MB-231,MTT,25 µM,24 h,viability,13.8%
COc1cc(OC)c(CN2CCc3cc(O)c(OC)cc3C2)c(OC)c1,MDA-MB-231,WST-1,,96 h,GI50,> 100 µM
COc1cc(C)c(-c2c(C)cc(OC)c3c(=O)cc(-c4ccc(N(C)C)cc4)oc23)c2oc(-c3ccc(N(C)C)cc3)cc(=O)c12,HS27,MTT,,24 h,IC50,180 µM
COc1cc2c(cc1O)CCN(C(=O)c1cc(OC)c(OC)c(OC)c1)C2,MDA-MB-231,WST-1,,96 h,GI50,0.733 µM
COc1ccc(-c2cc(=O)c3c(OC)cc(OC)cc3o2)cc1,HS27,MTT,,24 h,IC50,> 200 µM
Cc1ccc2nc(-c3ccc(N(C)C)cc3)[nH]c2c1,MDA-MB-231,MTT,,48 h,IC50,31.5 µM
COc1ccc(CN2CCc3cc(OS(N)(=O)=O)c(OC)cc3C2)cc1OC,MDA-MB-231,WST-1,,96 h,GI50,3.15 µM
N#CC(C(=O)Nc1cccc(C(F)(F)F)c1)=C1Sc2nc3ccc(S(=O)(=O)N4CCCC4)cc3nc2S1,MDA-MB-231,MTT,25 µM,24 h,viability,26.5%
COC(=O)CN=c1scc(-c2ccccc2)n1-c1ccccc1[N+](=O)[O-],SiHa,MTT,,,IC50,6.78 µM
COc1cccc(-c2nc3ccccc3[nH]2)c1,MDA-MB-231,MTT,,48 h,IC50,25.5 µM
COc1cc(OC)c2c(=O)cc(-c3ccc(C(F)(F)F)cc3)oc2c1,HS27,MTT,,24 h,IC50,> 200 µM
Cc1ccc2nc(-c3ccc(Cl)cc3Cl)[nH]c2c1,MDA-MB-231,MTT,,48 h,IC50,27.5 µM
CC#CC(=O)N1CC[C@@H](n2cc(-c3ccc(Oc4c(F)cccc4F)cc3)c3c(N)n[nH]c(=O)c32)C1,OCI-Ly3,ATP luminescence,,72 h,GI50,9.56 µM
COc1cc(C)cc2oc(-c3ccccc3Br)cc(=O)c12,HS27,MTT,,24 h,IC50,130 µM
Cc1ccc2nc(-c3cccnc3)[nH]c2c1,MDA-MB-231,MTT,,48 h,IC50,89 µM
COc1cc(C)cc2oc(-c3ccc(N(C)C)cc3)cc(=O)c12,HS27,MTT,,24 h,IC50,141 µM
COc1cc2c(cc1OS(N)(=O)=O)CCN(Cc1cccc(OC(C)C)c1)C2,MDA-MB-231,WST-1,,96 h,GI50,4.65 µM
Clc1ccc(-c2nc3ccccc3[nH]2)cc1,MDA-MB-231,MTT,,48 h,IC50,> 100 µM
COc1cc2c(cc1OS(N)(=O)=O)CCN(C(=O)c1cc(OC)c(OC)c(OC)c1)C2,MDA-MB-231,WST-1,,96 h,GI50,1.72 µM
O=C1CCCCC1=C1Sc2nc3ccc(S(=O)(=O)N4CCCC4)cc3nc2S1,MDA-MB-231,MTT,25 µM,24 h,viability,23.4%
c1cncc(-c2nc3ccccc3[nH]2)c1,MDA-MB-231,MTT,,48 h,IC50,> 100 µM
COc1cc(C)c(-c2c(C)cc(OC)c3c(=O)cc(-c4cccc(Br)c4)oc23)c2oc(-c3cccc(Br)c3)cc(=O)c12,HS27,MTT,,24 h,IC50,> 200 µM
COc1cc2c(cc1O)CCN(Cc1ccc(OC)c(OC)c1OC)C2,MDA-MB-231,WST-1,,96 h,GI50,> 100 µM
Cc1ccc2nc(-c3ccc([N+](=O)[O-])cc3)n(Cc3ccccc3Cl)c2c1,MDA-MB-231,MTT,,,IC50,28.5 µM
COc1cccc2c1C(=O)c1c(O)c3c(c(O)c1C2=O)C[C@@](O)(C(=O)CO)C[C@@H]3O[C@H]1C[C@H](N)[C@H](O)[C@H](C)O1,MDA-MB-231,MTT,50 µM,24 h,viability,11.8%
COc1cc(OC)c2c(=O)cc(-c3ccccc3Br)oc2c1-c1c(OC)cc(OC)c2c(=O)cc(-c3ccccc3Br)oc12,HS27,MTT,,24 h,IC50,> 200 µM
